Reference: ChEMBL document CHEMBL1128460, “Design, synthesis, and structure-activity relationships of a new series of alpha-adrenergic agonists: spiro[(1,3-diazacyclopent-1-ene)-5,2'-(1',2',3',4'- tetrahydronaphthalene)]” (J Med Chem, 1995)

What was measured:
[1] = species: Canis familiaris; test: Effective concentration for the agonist in the isolated blood vessel using in vitro saphenous vein; type: functional; conditions: Canis lupus familiaris
Summary of the method: (§1)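 Vessel segments from mongrel dogs (15–25 kg) anesthetized with pentobarbital (30 mg/kg iv), mounted for isometric tension in physiological saline. Equilibrated 90 min with bath changes every 30 min, rauwolscine (10^-7 M) present throughout. Primed with KCl (100 mM), then phenylephrine (1 µM). Agonist concentration–response curves run at half-log steps, giving EC50 (µM) and Emax as % of phenylephrine maximum; mean ±SD.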

[2] = species: Canis familiaris; test: Maximal contractile response obtained with the agonist (expressed as a percentage of the maximal contraction to phenylephrine in the dog femoral artery); type: functional, Canis lupus familiaris; summary of the method: as §1
[3] = species: Canis familiaris; test: Maximal contractile response obtained with the agonist (expressed as a percentage of the maximal contraction to phenylephrine in the dog saphenous vein); type: functional, Canis lupus familiaris; summary of the method: as §1
[4] = target: T1, Adrenergic receptor alpha (Rattus norvegicus) (UniProt P15823+P23944+P43140+P22086+P19328+P22909); test: Alpha adrenergic activity was evaluated as concentration (iv) which increases the arterial pressure by 20 mmHg in the pithed rat; type: functional, organism-based; conditions: Artery
[5] = Ratio of C20 obtained in the absence or presence of [C20 ( 0.1 mg of prazosin ) / C20 (control)]; type: functional
Summary of the method: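 Pithed rats pretreated with tertatolol (100 mg/kg), then 10 min later with prazosin (100 µg/kg). Cumulative iv agonist doses given another 10 min later at 20 s intervals. Arterial pressure recorded, C20 (dose giving +20 mmHg) determined. Ratio calculated as C20(prazosin)/C20(control); 3–6 determinations.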

[6] = Ratio of C20 obtained in the absence or presence of [C20 (1 mg of yohimbine.) / C20 (control)]; type: functional
Summary of the method: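 Pithed rat arterial pressure assay with tertatolol (100 mg/kg) pretreatment, then yohimbine (1 mg/kg) 10 min later. Cumulative iv agonist doses given at 20 s intervals after a further 10 min, C20 (+20 mmHg dose) obtained. Ratio expressed as C20(yohimbine)/C20(control); 3–6 determinations.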

[7] = target: T1, Adrenergic receptor alpha (Rattus norvegicus); test: Alpha adrenergic activity was evaluated as maximal pressure response caused by agonist, expressed in mmHg (the maximum obtained with phenylephrine is 150 mmHg).; type: functional
[8] = species: Canis familiaris; test: Effective concentration for the agonist in the isolated blood vessel using in vitro femoral artery; type: functional; conditions: Canis lupus familiaris; summary of the method: as §1

| Structure (SMILES) | EC50 [1] | Emax [2] | Emax [3] | C20 [4] | Ratio [5] | Ratio [6] | Max [7] | EC50 [8] |
| --- | --- | --- | --- | --- | --- | --- | --- | --- |
| Fc1cc(F)c2c(c1)CC1(CC2)CN=CN1 (stereo unspecified) | 6.3 µM | 0 | 35 | 31 µg/kg | 2.4 | 5.7 | 84 mmHg | – |
| CN1C=NC2(CCc3ccccc3C2)C1 (stereo unspecified) | 25 µM | 0 | 31 | 150 µg/kg | 2.1 | 2.5 | 77 mmHg | – |
| CC(C)Oc1ccc2c(c1)CCC1(CN=CN1)C2 (stereo unspecified) | 3.9 µM | 0 | 15 | 74 µg/kg | 11 | 66 | 62 mmHg | – |
| CCc1ccc2c(c1)CC1(CC2)CN=CN1 (stereo unspecified) | 75 µM | 0 | 50 | 209 µg/kg | 2.5 | 2.6 | 61 mmHg | – |
| Cc1ccc(C)c2c1CCC1(CN=CN1)C2 (stereo unspecified) | 2.4 µM | 67 | 84 | 0.5 µg/kg | 2.1 | 4.8 | 140 mmHg | 3 µM |
| NC1=NC2(CCc3ccccc3C2)CO1 (stereo unspecified) | 2.3 µM | 18 | 76 | 5.2 µg/kg | 3.5 | 19.6 | 95 mmHg | 26 µM |
| C1=NC2(CCc3ccccc3C2)CO1 (stereo unspecified) | – | 0 | 0 | > 10000 µg/kg | – | – | 38 mmHg | – |
| Clc1cc2c(cc1Cl)CC1(CC2)CN=CN1 (stereo unspecified) | 44 µM | 0 | 36 | 33 µg/kg | 7 | 3.1 | 101 mmHg | – |
| COc1cc2c(c(OC)c1)CCC1(CN=CN1)C2 (stereo unspecified) | 7.3 µM | 25 | 44 | 7.9 µg/kg | 2.9 | 2.6 | 109 mmHg | 0.7 µM |
| COc1ccc(SC)c2c1C[C@@H]1[C@@H](C2)OCCN1C | 0.023 µM | 28 | 38 | 23 µg/kg | 5.1 | 2.4 | 123 mmHg | 38 µM |
| Clc1cccc2c1CCC1(CN=CN1)C2 (stereo unspecified) | – | – | – | 7 µg/kg | 1.3 | 2.8 | 125 mmHg | – |
| Clc1cccc2c1CC1(CC2)CN=CN1 (stereo unspecified) | 0.24 µM | 83 | 95 | 0.3 µg/kg | 1.9 | 4.7 | 133 mmHg | 1.6 µM |
| Clc1cc(Cl)c2c(c1)CCC1(CN=CN1)C2 (stereo unspecified) | 6 µM | 75 | 100 | 4.2 µg/kg | – | – | 137 mmHg | 8 µM |
| CC1=NC2(CCc3ccccc3C2)CN1 (stereo unspecified) | 400 µM | 0 | 23 | 166 µg/kg | 1.8 | 5.3 | 113 mmHg | – |
| Oc1cccc2c1CC1(CC2)CN=CN1 (stereo unspecified) | 10 µM | 22 | 66 | 4.3 µg/kg | 0.9 | 12 | 119 mmHg | 39 µM |
| COc1ccc(Cl)c2c1CCC1(CN=CN1)C2 (stereo unspecified) | 0.027 µM | 102 | 106 | – | – | – | – | 0.27 µM |
| CCOc1ccc(OCC)c2c1CCC1(CN=CN1)C2 (stereo unspecified) | 2.7 µM | 55 | 68 | 0.6 µg/kg | 24 | 7.7 | 157 mmHg | 0.85 µM |
| NC1=NC2(CCc3ccccc3C2)CN1 (stereo unspecified) | 52 µM | 2 | 36 | 57 µg/kg | 2.5 | 26 | 53 mmHg | 50 µM |
| COc1cc2c(cc1OC)CC1(CC2)CN=CN1 (stereo unspecified) | – | – | – | 98 µg/kg | 1.8 | – | 129 mmHg | – |
| FC(F)(F)c1ccc2c(c1)CC1(CC2)CN=CN1 (stereo unspecified) | – | – | 7 | 320 µg/kg | 10 | 2.7 | 55 mmHg | – |
| COc1ccc2c(c1OC)CCC1(CN=CN1)C2 (stereo unspecified) | 52 µM | 21 | 67 | 142 µg/kg | 2.9 | 2.4 | 107 mmHg | 50 µM |
| COc1cc2c(cc1O)CCC1(CN=CN1)C2 (stereo unspecified) | 19 µM | 69 | 97 | 1.2 µg/kg | 9.2 | 2.8 | 134 mmHg | 1.4 µM |
| CCOc1ccc(OC)c2c1CCC1(CN=CN1)C2 (stereo unspecified) | 0.8 µM | 85 | 98 | 0.06 µg/kg | 21.5 | 4.8 | 147 mmHg | 0.08 µM |
| Cc1ccc2c(c1)CCC1(CN=CN1)C2 (stereo unspecified) | 2.1 µM | 12 | 44 | 5.4 µg/kg | 1.3 | 6.1 | 114 mmHg | 14 µM |
| CC(C)(C)c1ccc2c(c1)CC1(CC2)CN=CN1 (stereo unspecified) | 40 µM | 0 | 35 | 465 µg/kg | 1.7 | 1.6 | 45 mmHg | – |
